Where a SMILES comes first, the peptide text is derived from it. [ ]: non-standard residue; d: D form. The star is where a group is joined. dArg(NO2) = N=C(NCCC[C@@H](N)C(=O)O)N[N+](=O)[O-]; Arg(NO2) = N=C(NCCC[C@H](N)C(=O)O)N[N+](=O)[O-]; OBn = c1ccc(CO*)cc1
Tests used:
[1] = target: T1, Nitric oxide synthase 3 (Bos taurus, UniProt P29473); test: Inhibition of endothelial isoform of nitric oxide synthase
T1 sequence (P29473 whole entry): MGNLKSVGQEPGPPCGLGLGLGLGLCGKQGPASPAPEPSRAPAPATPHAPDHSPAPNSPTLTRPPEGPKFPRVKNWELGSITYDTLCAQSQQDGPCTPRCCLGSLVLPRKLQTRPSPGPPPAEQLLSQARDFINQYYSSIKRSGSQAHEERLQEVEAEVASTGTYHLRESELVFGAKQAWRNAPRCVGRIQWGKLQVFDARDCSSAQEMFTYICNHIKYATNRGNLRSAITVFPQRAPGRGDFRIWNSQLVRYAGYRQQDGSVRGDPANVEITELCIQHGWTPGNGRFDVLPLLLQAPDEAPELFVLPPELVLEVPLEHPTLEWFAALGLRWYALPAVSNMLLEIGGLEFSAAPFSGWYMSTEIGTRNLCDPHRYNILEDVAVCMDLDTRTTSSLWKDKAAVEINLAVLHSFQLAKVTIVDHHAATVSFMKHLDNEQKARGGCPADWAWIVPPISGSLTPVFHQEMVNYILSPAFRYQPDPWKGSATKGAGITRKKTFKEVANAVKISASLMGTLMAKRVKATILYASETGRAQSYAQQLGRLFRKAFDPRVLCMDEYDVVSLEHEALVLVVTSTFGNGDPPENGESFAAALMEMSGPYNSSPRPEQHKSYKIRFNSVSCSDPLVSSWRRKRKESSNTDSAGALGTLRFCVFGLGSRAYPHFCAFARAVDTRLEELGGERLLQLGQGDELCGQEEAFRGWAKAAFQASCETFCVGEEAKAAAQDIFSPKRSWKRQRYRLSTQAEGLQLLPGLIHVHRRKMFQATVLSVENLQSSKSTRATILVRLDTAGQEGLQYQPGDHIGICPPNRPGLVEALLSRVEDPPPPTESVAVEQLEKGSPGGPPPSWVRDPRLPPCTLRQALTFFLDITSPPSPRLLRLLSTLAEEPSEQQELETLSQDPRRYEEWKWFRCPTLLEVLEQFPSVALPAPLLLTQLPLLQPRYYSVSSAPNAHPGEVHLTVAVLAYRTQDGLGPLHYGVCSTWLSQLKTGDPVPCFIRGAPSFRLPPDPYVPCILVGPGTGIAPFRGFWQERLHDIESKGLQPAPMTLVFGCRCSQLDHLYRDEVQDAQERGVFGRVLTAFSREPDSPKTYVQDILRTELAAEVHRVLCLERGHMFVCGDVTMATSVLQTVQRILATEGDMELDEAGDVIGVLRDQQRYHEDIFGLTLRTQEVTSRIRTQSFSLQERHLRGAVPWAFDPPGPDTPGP
Procedure, shortened: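 eNOS expressed in E. coli, purified and supplemented with L-arginine and BH4 (235 nmol NO/mg/min at 25 °C). NO formation was followed by oxyhemoglobin capture (80 µM) under initial rates in 50 mM Hepes pH 7.5 with 3-25 µM L-arginine, 100 µM DTT, 10 µM CaCl2, 1 µg/mL calmodulin, 5 µM BH4 and 100 µM NADPH. Ki came from Dixon plots with varied substrate and inhibitor.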

[2] = target: T2, Nitric oxide synthase, inducible (Mus musculus, UniProt P29477); test: Inhibition of inducible Nitric Oxide Synthase
T2 sequence (P29477 whole entry): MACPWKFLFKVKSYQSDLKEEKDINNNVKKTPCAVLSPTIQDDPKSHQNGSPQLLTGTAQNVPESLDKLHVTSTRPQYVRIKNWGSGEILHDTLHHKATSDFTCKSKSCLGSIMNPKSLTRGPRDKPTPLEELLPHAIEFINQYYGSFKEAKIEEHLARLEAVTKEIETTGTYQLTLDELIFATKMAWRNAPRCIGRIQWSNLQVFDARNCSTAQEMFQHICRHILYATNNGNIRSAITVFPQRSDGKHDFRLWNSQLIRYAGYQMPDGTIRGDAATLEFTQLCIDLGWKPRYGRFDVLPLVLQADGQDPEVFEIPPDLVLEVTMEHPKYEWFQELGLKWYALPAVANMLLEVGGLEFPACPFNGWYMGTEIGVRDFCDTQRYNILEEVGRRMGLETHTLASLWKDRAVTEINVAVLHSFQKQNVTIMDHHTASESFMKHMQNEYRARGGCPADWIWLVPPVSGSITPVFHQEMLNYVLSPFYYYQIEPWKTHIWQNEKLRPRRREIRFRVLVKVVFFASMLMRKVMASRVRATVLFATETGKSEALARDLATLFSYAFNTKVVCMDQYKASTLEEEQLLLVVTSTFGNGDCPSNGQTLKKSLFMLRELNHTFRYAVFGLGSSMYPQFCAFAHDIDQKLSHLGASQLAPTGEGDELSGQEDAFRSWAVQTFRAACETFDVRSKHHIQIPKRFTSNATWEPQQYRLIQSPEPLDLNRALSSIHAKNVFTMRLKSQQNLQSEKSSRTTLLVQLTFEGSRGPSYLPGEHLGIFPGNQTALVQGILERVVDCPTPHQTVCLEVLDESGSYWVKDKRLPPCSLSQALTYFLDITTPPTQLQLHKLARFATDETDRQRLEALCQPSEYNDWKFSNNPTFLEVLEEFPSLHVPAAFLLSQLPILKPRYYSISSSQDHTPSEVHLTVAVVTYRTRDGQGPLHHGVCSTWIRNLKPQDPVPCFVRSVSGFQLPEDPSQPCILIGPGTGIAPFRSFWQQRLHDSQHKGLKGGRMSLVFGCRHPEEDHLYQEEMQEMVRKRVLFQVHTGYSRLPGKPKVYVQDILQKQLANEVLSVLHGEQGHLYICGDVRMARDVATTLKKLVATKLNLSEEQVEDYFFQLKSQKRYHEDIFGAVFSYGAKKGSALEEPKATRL
Procedure, shortened: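 Purified murine macrophage iNOS expressed in recombinant E. coli (500 nmol NO/mg/min at 30 °C). Initial-rate hemoglobin capture assay in 100 mM Hepes pH 7.5 with 10-60 µM L-arginine, 100 µM DTT, 100 µM NADPH, 6.5 µM BH4 and 3 µM oxyhemoglobin, without added calcium/calmodulin. Ki taken from Dixon plots across varied L-arginine and inhibitor concentrations.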

[3] = Selectivity for iNOS and eNOS binding, ratio of Ki
[4] = target: Nitric oxide sythases; iNOS & nNOS (Homo sapiens) (UniProt P29475+P35228); test: Selectivity for nNOS and iNOS, ratio of Ki; assay type: protein assay
[5] = Selectivity for nNOS and eNOS, ratio of Ki

Chain of Nitric oxide sythases; iNOS & nNOS (Homo sapiens) (P29475 whole entry, looked up): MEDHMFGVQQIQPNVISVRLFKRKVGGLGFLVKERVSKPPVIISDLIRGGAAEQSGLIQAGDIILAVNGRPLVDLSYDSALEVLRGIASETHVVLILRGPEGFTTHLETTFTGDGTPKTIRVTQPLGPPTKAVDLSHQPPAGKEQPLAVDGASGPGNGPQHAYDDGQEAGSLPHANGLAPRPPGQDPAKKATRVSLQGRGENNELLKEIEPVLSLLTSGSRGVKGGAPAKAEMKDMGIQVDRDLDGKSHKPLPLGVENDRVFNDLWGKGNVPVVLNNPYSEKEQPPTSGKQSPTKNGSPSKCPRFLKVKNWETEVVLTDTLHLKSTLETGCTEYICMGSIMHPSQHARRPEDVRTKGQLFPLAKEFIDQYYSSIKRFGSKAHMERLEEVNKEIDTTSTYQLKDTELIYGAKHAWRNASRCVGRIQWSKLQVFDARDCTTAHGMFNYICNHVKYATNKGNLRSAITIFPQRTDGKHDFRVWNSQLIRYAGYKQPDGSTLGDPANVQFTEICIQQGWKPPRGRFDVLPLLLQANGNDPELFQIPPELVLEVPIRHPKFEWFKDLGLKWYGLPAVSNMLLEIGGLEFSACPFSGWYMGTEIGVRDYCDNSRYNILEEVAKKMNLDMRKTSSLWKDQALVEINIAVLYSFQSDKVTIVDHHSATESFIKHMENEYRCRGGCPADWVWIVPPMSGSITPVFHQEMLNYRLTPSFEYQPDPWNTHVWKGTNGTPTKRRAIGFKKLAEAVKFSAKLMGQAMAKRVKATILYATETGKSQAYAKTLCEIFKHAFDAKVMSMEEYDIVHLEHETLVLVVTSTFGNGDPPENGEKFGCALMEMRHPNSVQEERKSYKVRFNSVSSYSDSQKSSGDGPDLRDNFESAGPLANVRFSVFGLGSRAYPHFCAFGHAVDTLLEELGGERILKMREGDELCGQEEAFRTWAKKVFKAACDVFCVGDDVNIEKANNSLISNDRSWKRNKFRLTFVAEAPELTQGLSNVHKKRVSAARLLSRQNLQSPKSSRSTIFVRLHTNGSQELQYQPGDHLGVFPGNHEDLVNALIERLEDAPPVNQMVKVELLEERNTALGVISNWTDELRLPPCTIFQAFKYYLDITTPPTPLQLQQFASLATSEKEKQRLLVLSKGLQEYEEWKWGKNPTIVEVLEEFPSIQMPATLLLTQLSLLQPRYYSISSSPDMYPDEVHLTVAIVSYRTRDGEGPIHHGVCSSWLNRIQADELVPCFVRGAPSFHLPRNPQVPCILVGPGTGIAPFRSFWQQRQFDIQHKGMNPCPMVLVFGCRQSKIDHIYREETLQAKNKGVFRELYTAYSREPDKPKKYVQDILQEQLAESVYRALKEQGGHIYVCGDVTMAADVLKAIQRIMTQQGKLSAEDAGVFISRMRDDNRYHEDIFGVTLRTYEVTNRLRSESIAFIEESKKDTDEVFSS
Chain of Nitric oxide sythases; iNOS & nNOS (Homo sapiens) (P35228 whole entry, looked up): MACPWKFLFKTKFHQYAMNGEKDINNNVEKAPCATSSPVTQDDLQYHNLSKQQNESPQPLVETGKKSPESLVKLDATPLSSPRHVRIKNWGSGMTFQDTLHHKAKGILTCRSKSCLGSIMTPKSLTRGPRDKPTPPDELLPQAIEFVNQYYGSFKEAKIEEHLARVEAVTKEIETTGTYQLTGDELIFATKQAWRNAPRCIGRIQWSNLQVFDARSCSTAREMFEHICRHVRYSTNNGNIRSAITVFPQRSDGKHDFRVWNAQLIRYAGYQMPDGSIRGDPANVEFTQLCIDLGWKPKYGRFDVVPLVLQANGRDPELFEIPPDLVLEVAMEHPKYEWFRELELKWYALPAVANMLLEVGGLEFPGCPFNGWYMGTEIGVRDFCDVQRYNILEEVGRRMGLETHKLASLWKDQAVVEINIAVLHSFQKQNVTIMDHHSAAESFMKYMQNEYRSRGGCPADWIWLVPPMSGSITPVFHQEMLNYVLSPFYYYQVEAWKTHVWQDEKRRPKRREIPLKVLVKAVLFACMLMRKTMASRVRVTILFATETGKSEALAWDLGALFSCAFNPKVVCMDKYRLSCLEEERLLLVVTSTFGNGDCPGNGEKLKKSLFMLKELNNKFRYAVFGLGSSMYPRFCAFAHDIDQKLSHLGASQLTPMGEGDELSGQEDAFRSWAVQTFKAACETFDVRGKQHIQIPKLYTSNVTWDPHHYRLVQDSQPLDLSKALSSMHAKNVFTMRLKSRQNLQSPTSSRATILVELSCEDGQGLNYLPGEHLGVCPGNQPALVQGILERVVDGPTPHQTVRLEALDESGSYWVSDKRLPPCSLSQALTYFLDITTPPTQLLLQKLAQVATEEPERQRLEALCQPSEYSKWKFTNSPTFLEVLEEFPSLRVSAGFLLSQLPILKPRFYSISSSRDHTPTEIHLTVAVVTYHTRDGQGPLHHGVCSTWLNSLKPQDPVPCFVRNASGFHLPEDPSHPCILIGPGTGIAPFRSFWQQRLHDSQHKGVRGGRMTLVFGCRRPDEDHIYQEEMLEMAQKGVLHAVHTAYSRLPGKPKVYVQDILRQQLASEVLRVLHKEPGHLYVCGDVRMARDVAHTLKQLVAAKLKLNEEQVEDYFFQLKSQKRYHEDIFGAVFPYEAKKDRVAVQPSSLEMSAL

| Compound | Ki [1] [µM] | Ki [2] [µM] | Selectivity [3] | Selectivity [4] | Selectivity [5] |
| --- | --- | --- | --- | --- | --- |
| N=C(NCCC[C@H](NC(=O)[C@@H](N)Cc1ccccc1)C(=O)O)N[N+](=O)[O-] (H-Phe-[Arg(NO2)]-OH) | 490 | 93 |  |  |  |
| COC(=O)[C@H](CCC/N=C(\N)N[N+](=O)[O-])NC(=O)[C@@H](N)Cc1ccccc1 | 1350 | 204 | 6.6 | 0.55 | 3.6 |
| N/C(=N\CCC[C@H](N)C(=O)N[C@@H](Cc1ccccc1)C(=O)OCc1ccccc1)N[N+](=O)[O-] | 125 | 18 | 6.9 | 0.33 | 2.3 |
| COC(=O)[C@@H](CCC/N=C(\N)N[N+](=O)[O-])NC(=O)[C@@H](N)Cc1ccccc1 | 150 | 7500 | 0.02 | 83.3 | 1.7 |
| COC(=O)[C@H](Cc1ccccc1)NC(=O)[C@@H](N)CCC/N=C(\N)N[N+](=O)[O-] | 400 | 45 |  |  |  |
| N/C(=N\CCC[C@H](N)C(=O)N[C@@H](Cc1ccccc1)C(=O)O)N[N+](=O)[O-] | 395 | 160 | 2.5 | 8.9 | 21.9 |
| COC(=O)[C@@H](Cc1ccccc1)NC(=O)[C@H](N)CCCNC(=N)N[N+](=O)[O-] | 375 | 6500 |  |  |  |
| COC(=O)[C@@H](CCCNC(=N)N[N+](=O)[O-])NC(=O)[C@H](N)Cc1ccccc1 [listing 1 of 2 here] | 5 | 3600 |  |  |  |
| COC(=O)[C@@H](Cc1ccccc1)NC(=O)[C@H](N)CCC/N=C(\N)N[N+](=O)[O-] |  |  | 0.058 | 43.3 | 2.5 |
| COC(=O)[C@@H](CCCNC(=N)N[N+](=O)[O-])NC(=O)[C@H](N)Cc1ccccc1 [listing 2 of 2 here] | 8500 | 1200 |  |  |  |
| N/C(=N\CCC[C@H](NC(=O)[C@@H](N)Cc1ccccc1)C(=O)O)N[N+](=O)[O-] (H-Phe-[Arg(NO2)]-OH) |  |  | 5.3 | 0.66 | 3.5 |
| N/C(=N\CCC[C@@H](NC(=O)[C@H](N)Cc1ccccc1)C(=O)O)N[N+](=O)[O-] (H-[dF]-[dArg(NO2)]-OH) | 90 | 13600 | 0.0066 | 800 | 5.3 |
| N/C(=N\CCC[C@H](NC(=O)[C@@H](N)Cc1ccccc1)C(=O)OCc1ccccc1)N[N+](=O)[O-] (H-Phe-[Arg(NO2)]-OBn) | 250 | 45 | 5.6 | 0.41 | 2.3 |
| COC(=O)[C@@H](Cc1ccccc1)NC(=O)[C@@H](N)CCC/N=C(\N)N[N+](=O)[O-] | 525 | 100 | 5.3 | 1.1 | 5.7 |
